# Experimental data published in ChEMBL document CHEMBL5058577, “EUbOPEN Chemogenomics Library 2 (Multiplex)” (2022).
# Tested on: U2OS
# Experiment: Multiplex assay against U2OS
# Assay type: toxicity, cell-based
# Conditions: human
# Procedure, shortened: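 Tubulin, mitochondrial-mass and membrane-permeability phenotypes are per cents of healthy-nucleus cells. Cells were gated by CellPathfinder machine learning into Hoechst high-intensity objects or normal cells, normal cells into healthy, pyknosed or fragmented nuclei, and pyknosed cells into mitotic or apoptotic. Before that, live cells stained at seeding with Hoechst33342, BioTracker Green Microtubule Cytoskeleton Dye, MitoTracker Red and Annexin V Alexa Fluor 680 were imaged on a CQ1 microscope at 37°C and 5% CO2 after compound addition.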
# [1] = 12 h, 1 µM, compound concentration 1 uM, replicate 1
# [2] = 12 h, 1 µM, compound concentration 1 uM, replicate 2
# [3] = 12 h, 10 µM, compound concentration 10 uM, replicate 1
# [4] = 12 h, 10 µM, compound concentration 10 uM, replicate 2
# [5] = 24 h, 1 µM, compound concentration 1 uM, replicate 1
# [6] = 24 h, 1 µM, compound concentration 1 uM, replicate 2
# [7] = 24 h, 10 µM, compound concentration 10 uM, replicate 1
# [8] = 24 h, 10 µM, compound concentration 10 uM, replicate 2
# [9] = 48 h, 1 µM, compound concentration 1 uM, replicate 1
# [10] = 48 h, 1 µM, compound concentration 1 uM, replicate 2
# [11] = 48 h, 10 µM, compound concentration 10 uM, replicate 1
# [12] = 48 h, 10 µM, compound concentration 10 uM, replicate 2
structure (smiles),measurement,setting,value
NCCc1cn(S(=O)(=O)c2c(Cl)nc3sccn23)c2ccccc12.O=C(O)C(=O)O,Population Apoptotic (%),[1],66%
same,Population Fragmented Nuclei (%),[1],30%
same,Population Healthy Nuclei (%),[1],58%
same,Population Hoechst High Intensity Objects (%),[1],1%
same,Population Membrane Permeable-Phenotype (%),[1],9%
same,Population Mitochondria Different-Phenotype (%),[1],6%
same,Population Mitotic Cells (%),[1],33%
same,Population Normal (%),[1],98%
same,Population Pyknosed Nuclei (%),[1],10%
same,Population Tubulin-Different-Phenotype (%),[1],6%
same,Total Cell Count,[1],280
same,Population Apoptotic (%),[2],81%
same,Population Fragmented Nuclei (%),[2],17%
same,Population Healthy Nuclei (%),[2],72%
same,Population Membrane Permeable-Phenotype (%),[2],4%
same,Population Mitochondria Different-Phenotype (%),[2],8%
same,Population Mitotic Cells (%),[2],18%
same,Population Pyknosed Nuclei (%),[2],9%
same,Total Cell Count,[2],116
same,Population Apoptotic (%),[3],71%
same,Population Fragmented Nuclei (%),[3],26%
same,Population Healthy Nuclei (%),[3],42%
same,Population Hoechst High Intensity Objects (%),[3],5%
same,Population Membrane Permeable-Phenotype (%),[3],42%
same,Population Mitochondria Different-Phenotype (%),[3],60%
same,Population Mitotic Cells (%),[3],28%
same,Population Normal (%),[3],94%
same,Population Pyknosed Nuclei (%),[3],30%
same,Population Tubulin-Different-Phenotype (%),[3],59%
same,Total Cell Count,[3],221
same,Population Apoptotic (%),[4],82%
same,Population Fragmented Nuclei (%),[4],20%
same,Population Healthy Nuclei (%),[4],53%
same,Population Hoechst High Intensity Objects (%),[4],4%
same,Population Membrane Permeable-Phenotype (%),[4],30%
same,Population Mitochondria Different-Phenotype (%),[4],71%
same,Population Mitotic Cells (%),[4],17%
same,Population Normal (%),[4],95%
same,Population Pyknosed Nuclei (%),[4],26%
same,Population Tubulin-Different-Phenotype (%),[4],50%
same,Total Cell Count,[4],115
same,Population Apoptotic (%),[5],69%
same,Population Fragmented Nuclei (%),[5],25%
same,Population Healthy Nuclei (%),[5],66%
same,Population Hoechst High Intensity Objects (%),[5],1%
same,Population Membrane Permeable-Phenotype (%),[5],6%
same,Population Mitochondria Different-Phenotype (%),[5],5%
same,Population Mitotic Cells (%),[5],30%
same,Population Normal (%),[5],98%
same,Population Pyknosed Nuclei (%),[5],8%
same,Population Tubulin-Different-Phenotype (%),[5],3%
same,Total Cell Count,[5],326
same,Population Apoptotic (%),[6],78%
same,Population Fragmented Nuclei (%),[6],20%
same,Population Healthy Nuclei (%),[6],70%
same,Population Membrane Permeable-Phenotype (%),[6],9%
same,Population Mitochondria Different-Phenotype (%),[6],7%
same,Population Mitotic Cells (%),[6],21%
same,Population Pyknosed Nuclei (%),[6],9%
same,Population Tubulin-Different-Phenotype (%),[6],7%
same,Total Cell Count,[6],151
same,Population Apoptotic (%),[7],83%
same,Population Fragmented Nuclei (%),[7],29%
same,Population Healthy Nuclei (%),[7],38%
same,Population Hoechst High Intensity Objects (%),[7],6%
same,Population Membrane Permeable-Phenotype (%),[7],26%
same,Population Mitochondria Different-Phenotype (%),[7],63%
same,Population Mitotic Cells (%),[7],16%
same,Population Normal (%),[7],93%
same,Population Pyknosed Nuclei (%),[7],31%
same,Population Tubulin-Different-Phenotype (%),[7],26%
same,Total Cell Count,[7],240
same,Population Apoptotic (%),[8],86%
same,Population Fragmented Nuclei (%),[8],20%
same,Population Healthy Nuclei (%),[8],46%
same,Population Hoechst High Intensity Objects (%),[8],3%
same,Population Mitochondria Different-Phenotype (%),[8],67%
same,Population Mitotic Cells (%),[8],13%
same,Population Normal (%),[8],96%
same,Population Pyknosed Nuclei (%),[8],33%
same,Population Tubulin-Different-Phenotype (%),[8],38%
same,Total Cell Count,[8],116
same,Population Apoptotic (%),[9],81%
same,Population Fragmented Nuclei (%),[9],21%
same,Population Healthy Nuclei (%),[9],70%
same,Population Hoechst High Intensity Objects (%),[9],1%
same,Population Membrane Permeable-Phenotype (%),[9],5%
same,Population Mitochondria Different-Phenotype (%),[9],4%
same,Population Mitotic Cells (%),[9],18%
same,Population Normal (%),[9],98%
same,Population Pyknosed Nuclei (%),[9],8%
same,Population Tubulin-Different-Phenotype (%),[9],2%
same,Total Cell Count,[9],454
same,Population Apoptotic (%),[10],85%
same,Population Healthy Nuclei (%),[10],66%
same,Population Hoechst High Intensity Objects (%),[10],6%
same,Population Membrane Permeable-Phenotype (%),[10],10%
same,Population Mitochondria Different-Phenotype (%),[10],7%
same,Population Mitotic Cells (%),[10],14%
same,Population Normal (%),[10],93%
same,Population Pyknosed Nuclei (%),[10],12%
same,Population Tubulin-Different-Phenotype (%),[10],7%
same,Total Cell Count,[10],182
same,Population Apoptotic (%),[11],92%
same,Population Fragmented Nuclei (%),[11],37%
same,Population Healthy Nuclei (%),[11],27%
same,Population Hoechst High Intensity Objects (%),[11],7%
same,Population Membrane Permeable-Phenotype (%),[11],25%
same,Population Mitochondria Different-Phenotype (%),[11],56%
same,Population Mitotic Cells (%),[11],7%
same,Population Normal (%),[11],92%
same,Population Pyknosed Nuclei (%),[11],35%
same,Population Tubulin-Different-Phenotype (%),[11],25%
same,Total Cell Count,[11],241
same,Population Fragmented Nuclei (%),[12],29%
same,Population Healthy Nuclei (%),[12],34%
same,Population Membrane Permeable-Phenotype (%),[12],42%
same,Population Mitochondria Different-Phenotype (%),[12],65%
same,Population Tubulin-Different-Phenotype (%),[12],42%
same,Total Cell Count,[12],127
